Measurements reported in ChEMBL document CHEMBL3813596, “Conformational Constraint of the Glycerol Moiety of Lysophosphatidylserine Affords Compounds with Receptor Subtype Selectivity” (J Med Chem, 2016).
Calls of active or inactive are those of the source. The calls are words filed in the database; no cut-off is given here.

Key:
[1] = biological target: Probable G-protein coupled receptor 34 (Mus musculus) (UniProt Q9R1K6); assay: (§1) Agonist activity at mouse GPR34 expressed in HEK293A cells cotransfected with chimeric Galphaq/il after 1.5 hrs by alkaline phosphatase tagged-TGFalpha shedding assay; assay type: cell-based; conditions: HEK293-A
Probable G-protein coupled receptor 34 (Mus musculus), sequence (Q9R1K6 whole entry): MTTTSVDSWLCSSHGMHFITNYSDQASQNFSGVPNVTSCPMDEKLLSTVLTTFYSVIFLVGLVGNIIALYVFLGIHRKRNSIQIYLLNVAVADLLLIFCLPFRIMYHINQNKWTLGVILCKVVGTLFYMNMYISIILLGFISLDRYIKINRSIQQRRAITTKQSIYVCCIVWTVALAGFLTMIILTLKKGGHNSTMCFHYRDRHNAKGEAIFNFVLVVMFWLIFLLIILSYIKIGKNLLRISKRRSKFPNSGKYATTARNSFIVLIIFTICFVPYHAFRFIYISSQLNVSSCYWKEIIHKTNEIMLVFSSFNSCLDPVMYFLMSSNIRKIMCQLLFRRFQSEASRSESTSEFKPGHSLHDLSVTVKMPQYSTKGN

[2] = biological target: Probable G-protein coupled receptor 34 (Mus musculus, UniProt Q9R1K6); assay: as §1; assay type: cell-based, HEK293-A; conditions: read-out: EC50
Probable G-protein coupled receptor 34, sequence (Q9R1K6 whole entry): as above

[3] = biological target: Putative P2Y purinoceptor 10 (Mus musculus, UniProt Q8BFU7); assay: (§2) Agonist activity at mouse P2Y10 receptor expressed in HEK293A cells after 1.5 hrs by alkaline phosphatase tagged-TGFalpha shedding assay; assay type: cell-based, HEK293-A
Putative P2Y purinoceptor 10, sequence (Q8BFU7 whole entry): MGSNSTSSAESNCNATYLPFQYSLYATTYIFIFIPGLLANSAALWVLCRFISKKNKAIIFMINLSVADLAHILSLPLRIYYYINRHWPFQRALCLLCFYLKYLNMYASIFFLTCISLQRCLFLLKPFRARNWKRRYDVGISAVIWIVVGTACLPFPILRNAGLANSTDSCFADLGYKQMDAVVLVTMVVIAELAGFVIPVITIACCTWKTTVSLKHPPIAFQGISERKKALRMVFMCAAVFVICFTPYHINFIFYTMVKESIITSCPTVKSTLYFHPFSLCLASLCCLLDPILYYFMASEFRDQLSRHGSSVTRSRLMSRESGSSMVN
How it was run: (§3)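 Transient transfection of HEK293 cells with AP-TGFα plus the mouse receptor. For GPR34, HEK293A cells also got a chimeric Gαq/i1 subunit; P2Y10 was run in HEK293A and GPR174 in HEK293FT. Cells were seeded 24 h post-transfection in 5 mM HEPES (pH 7.4) HBSS onto serial 3.2-fold compound dilutions (top final 32 μM or lower, limited by mock-cell signal). Ki16425 was present, and incubation ran 1.5 h.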

[4] = biological target: Putative P2Y purinoceptor 10 (Mus musculus) (UniProt Q8BFU7); assay: as §2; assay type: cell-based; conditions: HEK293-A; how it was run: as §3
Putative P2Y purinoceptor 10 (Mus musculus), sequence (Q8BFU7 whole entry): as above

[5] = biological target: Probable G-protein coupled receptor 34 (Mus musculus) (UniProt Q9R1K6); assay: Intrinsic activity at mouse GPR34 expressed in HEK293A cells cotransfected with chimeric Galphaq/il after 1.5 hrs by alkaline phosphatase tagged-TGFalpha shedding assay relative to O-(Hydroxy(((2R,3R)-2-(((3-(2-((3-phenoxybenzyl)oxy)phenyl)-propanoyl)oxy)methyl)tetrahydro-2H-pyran-3-yl)oxy)phosphoryl)-L-serine; assay type: cell-based; conditions: HEK293-A
How it was run: (§4)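 It is a dimensionless estimate of agonist activity. The GPR34 assay used HEK293A cells with chimeric Gαq/i1 and a 1.5 h incubation; the P2Y10 assay used HEK293A cells.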

[6] = biological target: Putative P2Y purinoceptor 10 (Mus musculus) (UniProt Q8BFU7); assay: Intrinsic activity at mouse P2Y10 receptor expressed in HEK293A cells after 1.5 hrs by alkaline phosphatase tagged-TGFalpha shedding assay relative to diF-C3-ph-o-O-C11; assay type: cell-based; conditions: HEK293-A; how it was run: as §4
[7] = biological target: Probable G-protein coupled receptor 34 (Mus musculus) (UniProt Q9R1K6); assay: Agonist activity at mouse GPR34 expressed in HEK293A cells cotransfected with chimeric Galphaq/il assessed as increase in intracellular calcium levels at 1 uM measured after 35 secs by calcium 5 dye based fluorescence microplate reader method in presence of probenecid; assay type: functional, cell-based; conditions: HEK293-A
How it was run: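 HEK293A cells were transfected with mouse GPR34 and Gαq/i1 plasmids, with empty vector plus Gαq/i1 as mock. After 24 h they were seeded in serum-free DMEM at 5 × 10^5 cells/mL for another 24 h. Cells were loaded with Calcium 5 dye for 1 h with 2.5 mM probenecid and given compound at 1 μM or 100 nM near 35 s. Fluorescence was recorded by plate reader, with SD of triplicates.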

HEK293-A = assay: Selectivity ratio of EC50 for mouse P2Y10 receptor expressed in HEK293A cells to EC50 for mouse GPR34 expressed in HEK293A cells; assay type: cell-based
[8] = biological target: Probable G-protein coupled receptor 174 (Mus musculus) (UniProt Q3U507); assay: Agonist activity at mouse GPR174 expressed in HEK293FT cells after 1.5 hrs by alkaline phosphatase tagged-TGFalpha shedding assay; assay type: cell-based; how it was run: as §3
Probable G-protein coupled receptor 174 (Mus musculus), sequence (Q3U507 whole entry): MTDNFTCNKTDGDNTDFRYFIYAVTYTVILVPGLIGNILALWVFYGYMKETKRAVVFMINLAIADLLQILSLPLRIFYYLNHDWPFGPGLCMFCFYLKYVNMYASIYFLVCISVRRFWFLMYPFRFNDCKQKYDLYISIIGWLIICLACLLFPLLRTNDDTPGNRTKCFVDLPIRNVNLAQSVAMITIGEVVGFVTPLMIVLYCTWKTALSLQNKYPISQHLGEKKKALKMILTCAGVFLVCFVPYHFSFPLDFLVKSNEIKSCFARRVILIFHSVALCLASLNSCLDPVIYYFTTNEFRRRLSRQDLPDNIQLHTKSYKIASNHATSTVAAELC

[9] = biological target: Putative P2Y purinoceptor 10 (Mus musculus) (UniProt Q8BFU7); assay: Agonist activity at mouse P2Y10 receptor expressed in rat McA-RH7777 cells assessed as induction of actin stress fiber formation at 100 nM after 30 mins by Alexa fluor 594-labelled phalloidin/DAPI staining based fluorescence microscopy; assay type: cell-based
How it was run: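 McA-RH7777 rat hepatoma cells stably expressing mouse P2Y10, or mock-infected, seeded on collagen I at 2.5 × 10^4 cells/well, grown 24 h in 10% FBS DMEM. Serum-starved 1 h in 0.01% BSA DMEM, stimulated 30 min. Fixed in 4% paraformaldehyde, Triton X-100 permeabilised, stained 1 h with Alexa 594-phalloidin (1.5 μg/mL) and DAPI (1 μg/mL). Scored by fluorescence imaging.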

## N[C@@H](COP(=O)(O)OC[C@H]1OCCC[C@H]1OC(=O)CCc1ccccc1OCc1cccc(Oc2ccc(Cl)cc2)c1)C(=O)O
[1]
  Emax: 15.1%
[2]
  EC50: 120 nM
[3]; read-out: EC50
  EC50: > 1000 nM
[4]
  Emax: inactive
[5]
  Intrinsic activity: 1.2
[6]
  Intrinsic activity: inactive
[7]
  Activity: Active

## Cc1ccc(Oc2cccc(COc3ccccc3CCC(=O)OC[C@H]3OCCC[C@H]3OP(=O)(O)OC[C@H](N)C(=O)O)c2)cc1
[1]
  Emax: 15.2%
[2]
  EC50: 36 nM
[3]; read-out: EC50
  EC50: > 1000 nM
[4]
  Emax: inactive
[5]
  Intrinsic activity: 3.6
[6]
  Intrinsic activity: inactive
[7]
  Activity: Active

## N[C@@H](COP(=O)(O)O[C@@H]1CCCO[C@@H]1COC(=O)CCc1ccccc1OCc1cccc(Oc2ccc(Cl)cc2)c1)C(=O)O
[1]
  Emax: 16.6%
[2]
  EC50: 37 nM
[3]; read-out: EC50
  EC50: > 1000 nM
[4]
  Emax: inactive
[5]
  Intrinsic activity: 3.8
[6]
  Intrinsic activity: inactive
[7]
  Activity: Active

## N[C@@H](COP(=O)(O)OC[C@H]1OCCC[C@H]1OC(=O)CCc1ccccc1OCc1cccc(Oc2ccccc2)c1)C(=O)O
[1]
  Emax: 17.7%
[2]
  EC50: 190 nM
HEK293-A
  Ratio EC50: 100
[3]; read-out: EC50
  EC50: > 1000 nM
[4]
  Emax: inactive
[5]
  Intrinsic activity: 0.85
[6]
  Intrinsic activity: inactive
[7]
  Activity: Active
[8]
  Activity: inactive
[9]
  Activity: inactive

## Cc1ccc(Oc2cccc(COc3ccccc3CCC(=O)O[C@@H]3CCCO[C@@H]3COP(=O)(O)OC[C@H](N)C(=O)O)c2)cc1
[1]
  Emax: 16%
[2]
  EC50: 77 nM
[3]; hek293-a
  EC50: Not Active
[5]
  Intrinsic activity: 1.9
[7]
  Activity: Active

## N[C@@H](COP(=O)(O)O[C@@H]1CCCO[C@@H]1COC(=O)CCc1ccccc1OCc1cccc(Oc2ccccc2)c1)C(=O)O
[1]
  Emax: 14.8%
[2]
  EC50: 140 nM
HEK293-A
  Ratio EC50: 100
[3]; read-out: EC50
  EC50: > 1000 nM
[4]
  Emax: inactive
[6]
  Intrinsic activity: inactive
[7]
  Activity: Active
[8]
  Activity: inactive
[9]
  Activity: inactive
